Like-named read-outs stand apart in the source and are kept apart here.
Experiments:
[1] = system: SKOV3 cells (human ovarian carcinoma); experiment: MTT cytotoxicity assay, SKOV3; type: cell-based; conditions: read-out: (IC50 ± SD) SKOV3, at least 72 h incubation, mean ± SD
Procedure, shortened: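 Cells were grown in RPMI 1640 with 10% FBS and 1% penicillin-streptomycin at 37 °C, humidified CO2. They were seeded at 0.8 × 10^4 cells/well and allowed 24 h recovery. Test compound was added at 1–100 μM in triplicate for at least 72 h. Medium was replaced with 0.5 mg/mL MTT for 3 h at room temperature, and formazan was dissolved in DMSO. Absorbance was read at 490 nm. IC50 came from curve fitting, reported as mean ± SD.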

[2] = system: A549 cells (human lung carcinoma); experiment: MTT cytotoxicity assay, A549; type: cell-based; conditions: read-out: (IC50 ± SD) A549
SKOV3 cells = experiment: Intracellular ROS determination; type: cell-based, human; conditions: SKOV3, 1000 μM, positive control
Procedure, shortened: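 SKOV3 single-cell suspension (300 × 10^3) was exposed to test compound at 10, 20 or 40 μM for 2 h at 37 °C; untreated cells served as negative control. Cells were washed and loaded with DCFH-DA in phenol red-free RPMI for 1 h at 37 °C. The positive control got H2O2 (1000 μM) for a further 20 min. At least 15000 events were acquired by flow cytometry. ROS is reported as MFI divided by the untreated MFI0.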

MCF-7 cells = experiment: Comet assay; type: cell-based, human; conditions: MCF-7, 1 μM, positive control, versus untreated cells
Procedure, shortened: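 Alkaline comet assay on MCF-7 cells (5 × 10^5). Cells got test compound at 10 or 50 μM, doxorubicin at 1 μM as positive control, or no treatment, for 20 min at 37 °C in 5% CO2. Cells were embedded in LMPA over NMPA-coated slides, lysed cold overnight and held 40 min in alkaline buffer. Slides were electrophoresed at 24 V/300 mA, neutralised at pH 7.4, ethanol-dehydrated, PI-stained (50 μg/ml) and imaged by fluorescence microscopy at 20×.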

[3] = MTT, at least 72 h incubation, mean ± SD

SMILES	IC50 ([2]; Homo sapiens, A549, 72 h)	other results
N.N.[Cl][Pt][Cl] [Cisplatin, reference compound]	–	IC50 [1]: 14.5 ± 1.54 µM; IC50 [2, 3]: 9.71 ± 1.7 µM
OO [Complex H2O2, H2O2]	–	ROS induction (SKOV3 cells): could induce ROS production within 20 minutes
C=CCP(c1ccccc1)c1ccccc1 [PPh2allyl, allyldiphenylphosphine]	–	IC50 [2, 3]: > 100 µM
Sc1nc2ccccc2[nH]1 [Sbi, benzimidazole-2-thiol]	> 100 µM	–
Sc1nc2ccccc2s1 [Sbt, benzothiazole-2-thiol]	> 100 µM	–
Sc1ccccn1 [Spy, pyridine-2-thiol]	> 100 µM	–
FC(F)(F)c1ccc(S)nc1 [Spy-5-CF3, 5-(trifluoromethyl)-pyridine-2-thiol]	> 100 µM	–
Sc1ncccn1 [SpyN, pyrimidine-2-thiol]	> 100 µM	–
COc1cccc2c1C(=O)c1c(O)c3c(c(O)c1C2=O)C[C@@](O)(C(=O)CO)C[C@@H]3O[C@H]1C[C@H](N)[C@H](O)[C@H](C)O1 [doxorubicin]	–	percentage of degraded DNA in the tail (MCF-7 cells): remarkably increase
